Columns and labels:
[1] = target: T1, Histone deacetylase 8 (Schistosoma mansoni, UniProt A5H660); assay: Inhibition of Schistosoma mansoni HDAC8 using Fluor de Lys as substrate incubated for 90 mins by fluorescence method
T1 sequence (A5H660 whole entry): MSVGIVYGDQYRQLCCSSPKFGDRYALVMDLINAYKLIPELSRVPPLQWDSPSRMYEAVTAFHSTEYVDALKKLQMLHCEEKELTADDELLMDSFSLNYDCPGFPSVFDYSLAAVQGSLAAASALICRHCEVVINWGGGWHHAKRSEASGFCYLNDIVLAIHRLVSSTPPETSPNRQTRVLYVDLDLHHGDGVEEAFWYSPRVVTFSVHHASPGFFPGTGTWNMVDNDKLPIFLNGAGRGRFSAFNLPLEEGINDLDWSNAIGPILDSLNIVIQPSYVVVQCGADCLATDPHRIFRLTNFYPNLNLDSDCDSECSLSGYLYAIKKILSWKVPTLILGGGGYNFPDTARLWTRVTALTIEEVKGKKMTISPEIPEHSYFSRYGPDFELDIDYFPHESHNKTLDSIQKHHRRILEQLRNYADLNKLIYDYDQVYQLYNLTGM
Outline: (§1)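 Recombinant smHDAC8 or hHDAC8 (Romier lab) run to Fluor de Lys HDAC8 kit protocol. Substrate H2N-Arg-His-Lys(Ac)-Lys(Ac)-AMC at 50 μM with increasing inhibitor concentrations, 90 min at 37°C. Stop solution holding inhibitor plus trypsin, then 20 min at 37°C to release AMC. Fluorescence read at Ex 355/Em 460 nm.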

[2] = target: T2, Histone deacetylase 8 (Homo sapiens, UniProt Q9BY41); assay: Inhibition of human recombinant HDAC8 using H2N-Arg-His-Lys(Ac)-Lys(Ac)-AMC as substrate after 90 mins by fluorescence based micro plate assay
T2 sequence (Q9BY41 whole entry): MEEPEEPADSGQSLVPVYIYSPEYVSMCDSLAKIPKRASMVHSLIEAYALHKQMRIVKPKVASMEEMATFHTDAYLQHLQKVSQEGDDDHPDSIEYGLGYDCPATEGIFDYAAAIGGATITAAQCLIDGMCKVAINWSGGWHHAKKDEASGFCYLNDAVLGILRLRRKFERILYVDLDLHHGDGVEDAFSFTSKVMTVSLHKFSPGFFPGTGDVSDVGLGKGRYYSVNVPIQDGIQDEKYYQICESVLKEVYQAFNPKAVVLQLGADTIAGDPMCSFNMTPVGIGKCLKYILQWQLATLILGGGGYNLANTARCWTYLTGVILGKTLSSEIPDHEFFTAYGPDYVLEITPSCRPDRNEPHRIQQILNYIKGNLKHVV

[3] = target: T3, Histone deacetylase 1 (Homo sapiens, UniProt Q13547); assay: Inhibition of recombinant human HDAC1 using ZMAL as substrate incubated for 90 mins by fluorescence based micro plate assay
T3 sequence (Q13547 whole entry): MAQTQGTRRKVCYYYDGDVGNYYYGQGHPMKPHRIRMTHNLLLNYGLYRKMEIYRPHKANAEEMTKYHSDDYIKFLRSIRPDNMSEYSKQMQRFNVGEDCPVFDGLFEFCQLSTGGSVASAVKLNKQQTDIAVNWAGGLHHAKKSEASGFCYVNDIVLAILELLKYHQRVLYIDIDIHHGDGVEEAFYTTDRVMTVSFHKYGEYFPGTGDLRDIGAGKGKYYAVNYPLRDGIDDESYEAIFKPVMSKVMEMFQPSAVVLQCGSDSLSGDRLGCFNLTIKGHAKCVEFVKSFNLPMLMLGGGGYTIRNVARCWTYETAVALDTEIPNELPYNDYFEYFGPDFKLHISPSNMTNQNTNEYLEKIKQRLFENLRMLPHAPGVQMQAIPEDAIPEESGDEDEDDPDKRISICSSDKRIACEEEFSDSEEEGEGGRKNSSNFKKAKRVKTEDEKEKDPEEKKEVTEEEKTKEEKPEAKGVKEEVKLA

[4] = target: T4, Protein deacetylase HDAC6 (Homo sapiens, UniProt Q9UBN7); assay: Inhibition of recombinant human HDAC6 using ZMAL as substrate incubated for 90 mins by fluorescence based micro plate assay
T4 sequence (Q9UBN7 whole entry): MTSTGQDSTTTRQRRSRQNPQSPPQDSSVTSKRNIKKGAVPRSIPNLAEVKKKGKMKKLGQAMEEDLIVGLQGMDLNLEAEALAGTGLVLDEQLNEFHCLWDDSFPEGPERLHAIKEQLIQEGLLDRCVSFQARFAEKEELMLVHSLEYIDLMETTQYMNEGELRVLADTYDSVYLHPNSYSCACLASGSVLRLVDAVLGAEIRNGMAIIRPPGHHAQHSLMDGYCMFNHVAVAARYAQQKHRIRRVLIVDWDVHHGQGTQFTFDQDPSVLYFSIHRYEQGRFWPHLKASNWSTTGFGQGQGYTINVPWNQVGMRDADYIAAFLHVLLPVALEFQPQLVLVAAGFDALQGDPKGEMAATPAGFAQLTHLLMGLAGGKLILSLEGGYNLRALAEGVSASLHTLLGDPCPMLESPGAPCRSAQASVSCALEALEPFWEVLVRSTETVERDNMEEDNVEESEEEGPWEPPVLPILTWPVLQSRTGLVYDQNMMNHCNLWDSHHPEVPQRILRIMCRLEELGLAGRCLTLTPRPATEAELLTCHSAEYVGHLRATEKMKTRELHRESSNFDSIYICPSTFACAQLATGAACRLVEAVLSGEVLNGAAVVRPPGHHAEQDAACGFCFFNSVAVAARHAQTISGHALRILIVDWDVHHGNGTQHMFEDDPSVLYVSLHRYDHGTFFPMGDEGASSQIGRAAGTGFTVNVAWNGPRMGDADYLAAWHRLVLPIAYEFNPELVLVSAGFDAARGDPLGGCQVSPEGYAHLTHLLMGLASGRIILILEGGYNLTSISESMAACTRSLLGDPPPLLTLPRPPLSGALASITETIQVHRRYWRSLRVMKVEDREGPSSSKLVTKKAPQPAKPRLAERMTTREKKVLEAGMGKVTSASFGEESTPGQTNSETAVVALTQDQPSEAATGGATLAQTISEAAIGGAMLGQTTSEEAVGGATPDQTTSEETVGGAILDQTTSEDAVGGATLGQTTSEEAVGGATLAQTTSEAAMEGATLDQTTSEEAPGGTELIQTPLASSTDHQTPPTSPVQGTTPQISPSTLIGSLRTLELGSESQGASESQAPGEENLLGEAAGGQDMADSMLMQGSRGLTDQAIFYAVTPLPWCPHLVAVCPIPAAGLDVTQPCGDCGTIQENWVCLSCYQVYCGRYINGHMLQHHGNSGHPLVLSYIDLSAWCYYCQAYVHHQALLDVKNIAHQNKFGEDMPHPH

[5] = tested on: Schistosoma mansoni; assay: Antischistosomal activity against Schistosoma mansoni schistosomula at 10 uM incubated for 48 hrs by Alamar Blue assay; assay type: functional
Outline: (§2)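 S. mansoni newly transformed schistosomula from mechanically transformed cercariae, 100 NTS/well in Medium 199 with 10% FCS, penicillin, streptomycin and rifampicin. Pre-cultured 3 h at 37°C, 5% CO2. Compounds from 20 mM DMSO stocks, final 10 or 20 μM. Alamar Blue added after 48 h exposure, then 24 h more. Resorufin read at Ex 530/Em 590 nm. Live and ethanol-killed larvae as controls; triplicate wells, two biological replicates.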

[6] = tested on: HEK293; assay: Cytotoxicity against human HEK293 assessed as reduction in cell viability at 50 uM measured for 24 hrs by Alamar Blue assay; assay type: cell-based; conditions: hek293, 24 h
Outline: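 HEK293 cells in DMEM with 10% FCS and 5 mM glutamine at 37°C, 5% CO2, seeded at 1.5×10^3 cells/well. Compounds added at 50 μM. AlamarBlue added after 24 h and incubated a further 21 h. Resorufin fluorescence read at Ex 530/Em 590 nm. Triplicates; daunorubicin positive control.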

[7] = Solubility of the compound; assay type: physicochemical
[8] = tested on: Schistosoma mansoni; assay: Antischistosomal activity against Schistosoma mansoni schistosomula incubated for 72 hrs by Alamar Blue assay; assay type: functional, organism-based
Outline: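 Same schistosomula Alamar Blue assay (100 NTS/well, supplemented Medium 199, 37°C, 5% CO2) run over a range of concentrations. Alamar Blue added after 48 h drug exposure, fluorescence (Ex 530/Em 590 nm) read 24 h later, 72 h in culture in total. EC50 taken from the concentration-response.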

[9] = target: T3, Histone deacetylase 1; assay: (§3) Inhibition of recombinant human HDAC1 at 1 uM using ZMAL as substrate incubated for 90 mins by fluorescence based micro plate assay relative to control; conditions: 1.5 h, 1 µM
Outline: (§4)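 Recombinant human HDAC1 or HDAC6 incubated 90 min at 37°C with ZMAL (Z-(Ac)Lys-AMC, 10.5 μM) and inhibitor. Developed with buffer containing trypsin (1 mg/mL) and TSA (2.75 μM), 20 min at 37°C. Fluorescence read at Ex 390/Em 460 nm.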

[10] = target: T5, HDAC1 (histone deacetylase 1) (Homo sapiens, UniProt Q13547); assay: Inhibition of recombinant human HDAC1 at 10 uM using ZMAL as substrate incubated for 90 mins by fluorescence based micro plate assay relative to control; conditions: recombinant human HDAC1, probe ZMAL; outline: as §4
T5 sequence (Q13547 whole entry): as the sequence (Q13547 whole entry) above

[11] = target: T6, HDAC6 (protein deacetylase HDAC6) (Homo sapiens, UniProt Q9UBN7); assay: Inhibition of recombinant human HDAC6 at 10 uM using ZMAL as substrate incubated for 90 mins by fluorescence based micro plate assay relative to control; conditions: recombinant human HDAC6, probe ZMAL; outline: as §4
T6 sequence (Q9UBN7 whole entry): T4 sequence (Q9UBN7 whole entry)

[12] = target: T6, HDAC6 (protein deacetylase HDAC6); assay: Inhibition of recombinant human HDAC6 at 1 uM using ZMAL as substrate incubated for 90 mins by fluorescence based micro plate assay relative to control; conditions: recombinant human HDAC6, probe ZMAL; outline: as §4
[13] = tested on: Schistosoma mansoni; assay: Antischistosomal activity against Schistosoma mansoni schistosomula at 20 uM incubated for 48 hrs by Alamar Blue assay; assay type: functional; outline: as §2
[14] = target: T5, HDAC1 (histone deacetylase 1); assay: as §3; conditions: recombinant human HDAC1, probe ZMAL; outline: as §4
[15] = target: T7, Histone deacetylase 8 (Homo sapiens) (UniProt Q9BY41); assay: Inhibition of human recombinant HDAC8 at 1 uM using H2N-Arg-His-Lys(Ac)-Lys(Ac)-AMC as substrate after 90 mins by fluorescence based micro plate assay; outline: as §1
T7 sequence (whole entry): T2 sequence (Q9BY41 whole entry)

[16] = target: T8, Histone deacetylase 8 (Schistosoma mansoni) (UniProt A5H660); assay: Inhibition of Schistosoma mansoni HDAC8 at 0.5 uM using Fluor de Lys as substrate incubated for 90 mins by fluorescence method relative to control; outline: as §1
T8 sequence (whole entry): T1 sequence (A5H660 whole entry)

[17] = target: T6, HDAC6 (protein deacetylase HDAC6); assay: Inhibition of recombinant human HDAC6 at 100 uM using ZMAL as substrate incubated for 90 mins by fluorescence based micro plate assay relative to control; conditions: recombinant human HDAC6, probe ZMAL; outline: as §4

SMILES	IC50 [1] [nM]	IC50 [2] [nM]	IC50 [3] [nM]	IC50 [4] [nM]	Activity [5] [%]	Activity [6] [%]	solubility [7]	EC50 [8] [nM]	inhibition (INH) [9]	inhibition at 1.5 h, 10 µM [10] [%]	inhibition at 1.5 h, 10 µM [11] [%]	inhibition at 1.5 h, 1 µM [12] [%]	Activity [13] [%]	inhibition at 1.5 h, 1 µM [14] [%]	inhibition [15] [%]	inhibition [16] [%]	inhibition at 1.5 h, 100 µM [17] [%]
COc1ccc(C(=O)NO)cc1NC(=O)c1cccc2c1oc1ccccc12	270	320	18500	290	2.2	73	Insoluble	3500									
COc1ccc(C(=O)NO)cc1NC(=O)c1ccc(-c2ccccc2)cc1Cl	100	1100			64	94.6			Not Active	16	46	15	65.6				
COc1ccc(NC(=O)c2cc(C(=O)NO)ccc2OC)cc1	430	270			91	94.5						18	83.3	2			
O=C(NO)c1ccc(Cl)c(C(=O)Nc2ccc(Cl)cc2)c1					77.6	69.5						94	62.3	20			
COc1ccc(C(C)=O)cc1NC(=O)c1cc(C(=O)NO)ccc1OC	150		360	20	78.2	66.2							66.2		71		
CCOc1ccc(C(=O)NO)cc1NC(=O)c1ccc(OC)cc1					64.4	88.7							59.4			51	
O=C(NO)c1ccc(Cl)c(NC(=O)c2ccc(-c3ccccc3)cc2Cl)c1	110	780		2400	60.6	77				18			43.5	7			
COc1ccc(Cn2ccc3ccc(C(=O)NO)cc32)cc1					71	96.8							62.3				41
CCOc1ccc(C(=O)NO)cc1NC(=O)c1ccc(Cl)cc1Cl	100	230	21100	7740	56.2	86.8							56.4				
COc1ccc(C(=O)NO)cc1C(=O)Nc1cccc(Cl)c1	170	280			85.6	88.2						25	82.8	0			
CCCOc1ccc(C(C)=O)cc1C(=O)Nc1cc(C(=O)NO)ccc1C	110	140	360	20	45.2	68.8							34				

Source: ChEMBL document CHEMBL4842354, “Synthesis, structure-activity relationships, cocrystallization and cellular characterization of novel smHDAC8 inhibitors for the treatment of schistosomiasis” (Eur J Med Chem, 2021)
